The text below walks through data of ChEMBL document CHEMBL1148728, “Synthesis, biological activity, and crystal structure of potent nonnucleoside inhibitors of HIV-1 reverse transcriptase that retain activity against mutant forms of the enzyme” (J Med Chem, 2007).

Bounds are passed on as bounds.

The nature of series [1]: Toxicity against CEM cells. It counts as cell-based. As to conditions: human, CEM (CCRF-CEM) cells; read-out: TC50 (the source's name).
Series [2] deals with Human immunodeficiency virus 1. Kind of series: Antiviral activity against HIV1 with RT V106A mutation by cytopathic cell killing assay. The series is classed as functional, organism-based.
The test system of series [3] is Human immunodeficiency virus 1. Kind of series: Antiviral activity against HIV1 with RT K101E mutation by cytopathic cell killing assay. It counts as functional, organism-based. In general terms: Damage to the host cells serves as the signal in cytopathic effect assays.
Series [4] deals with Human immunodeficiency virus 1. Kind of series: Antiviral activity against wild type HIV1 NL4-3 by cytopathic cell killing assay. It counts as functional, organism-based. As to conditions: Human immunodeficiency virus 1, NL4-3. In outline: (§1)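 Cell-based assay in HIV-1-infected CEM cells, read out as protection from virus-induced cell killing.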
Series [5] concerns Human immunodeficiency virus 1. As to the kind of experiment: Antiviral activity against HIV1 with RT K103N mutation by cytopathic cell killing assay. The series is classed as functional, organism-based.
Series [6] deals with Human immunodeficiency virus 1. As to the kind of experiment: Antiviral activity against HIV1 with RT L100I mutation by cytopathic cell killing assay. It counts as functional, organism-based.
Series [7] concerns Human immunodeficiency virus 1. As to the kind of experiment: Antiviral activity against HIV1 infected CEM cells. The series is classed as functional, organism-based. The conditions noted are these: Human immunodeficiency virus 1, CCRF-CEM. The method, boiled down:
as §1

The subject of series [8] is Human immunodeficiency virus 1. Kind of series: Antiviral activity against HIV1 with RT V108I mutation by cytopathic cell killing assay. It counts as functional, organism-based.
In series [9] the target is Human immunodeficiency virus type 1 reverse transcriptase (Human immunodeficiency virus 1, UniProt Q72547). Kind of series: Inhibition of HIV1 NL4-3 reverse transcriptase.
Series [10] concerns Human immunodeficiency virus 1. Kind of series: Antiviral activity against HIV1 with RT Y181C mutation by cytopathic cell killing assay. It counts as functional, organism-based.
For series [11], the system named is Human immunodeficiency virus 1. As to the kind of experiment: Antiviral activity against HIV1 with RT Y188C mutation by cytopathic cell killing assay. It counts as functional, organism-based.

The EC50 is the midpoint of the concentration-response curve. Lower therefore signals greater potency. By IC50 is commonly meant the point on the concentration scale where inhibition reaches its midpoint. Low readings indicate greater potency in that assay, high ones weaker potency in that assay.

`CC(=O)N(C)c1cccc2c1nc(-c1c(F)cccc1F)n2Cc1c(F)cccc1F`: the CC50 in series [1] is > 100000 nM. The EC50 is 50 nM in series [2]; 640 nM in [3]; 40 nM in series [4]; > 10000 nM in [5]; 1660 nM in series [6]; 20 nM in [7]. The EC50 was > 10000 nM in series [8], 400 nM in series [10] and 540 nM in series [11]. This compound displayed an IC50 in [9] of 320 nM.
